High-throughput results deposited in PubChem BioAssay by Broad Institute.
Compounds with a hit are over-represented: about 3.2% of the library has one in this group of screens.
PfHsp90 set2 = inhibits growth of yeast expressing Plasmodium falciparum Hsp90. S. cerevisiae expressing PfHsp90, BacTiter-Glo ATP, 48 h; yeast lacking PDR1 and PDR3 efflux regulators. inhibition, % at 9.4 µM. 310,000 compounds, 0.32% hits. AID 504621;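 active means every replicate shows inhibition above about 80%, whatever the replicate mean, limit read from the data; inconclusive means mean inhibition reaches the set limit but some replicate falls short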;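 further: 0% = DMSO neutral controls and 100% = 20 µM radicicol positive controls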
DENV2 CPE rescue = inhibitors of DENV2 cytopathic effect; DENV2-infected cells, cytopathic effect rescue, plate reader; CPE inhibition, % at 9.99 µM; 350,000 compounds, 1.7% hits; AID 651640; in the data active means CPE inhibition above about 20%, passing the limit was not always enough; inconclusive means no clear call, values can overlap the other calls; tested in BHK-21 cells;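 further: 0% = median of neutral control wells and 100% = median of positive control wells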
S100A4 MyoIIA = blocks human S100A4 binding to myosin IIA peptide | P26447 | S100A4/TAMRA-MyoIIA peptide fluorescence polarization | inhibition, % at 10.7 µM | 360,000 compounds, 0.14% hits;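 active means mean inhibition of at least 70% across replicates, with every replicate also reaching that level; inconclusive means mean inhibition reaches 70% but some replicates fall short; inactive means mean inhibition below 70%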
Target sequence (P26447 whole entry, looked up): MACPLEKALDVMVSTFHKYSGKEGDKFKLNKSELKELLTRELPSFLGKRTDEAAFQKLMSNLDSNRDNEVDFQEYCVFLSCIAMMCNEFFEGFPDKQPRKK
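Assay system: human S100A4 monomer with TAMRA-labelled myosin IIA peptide / Buffer or medium: Calcium-containing HEPES buffer, pH 7.2 / Reagent: TAMRA-labelled myosin IIA heavy-chain peptide probe, 5 nM / Compound: one dose per compound / Timing: polarization read 5 min after assay mix addition, stable 5–60 min / Benchmarks: neutral control DMSO, positive control TFP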
MLL AF4-AF9 inh = blocks AF4 peptide binding to human AF9 | P42568 | AlphaScreen, biotin-AF4 peptide binding to FLAG-AF9 | inhibition, % at 10 µM | 350,000 compounds, 0.47% hits | AID 651704;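 active means every replicate reaching a set inhibition limit, whatever the replicate mean, cut at about 25% in these data; inconclusive means mean inhibition reaches that limit but some replicates miss it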;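 further: 0% = plate neutral control median and 100% = total signal loss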
Target sequence (P42568 whole entry, looked up): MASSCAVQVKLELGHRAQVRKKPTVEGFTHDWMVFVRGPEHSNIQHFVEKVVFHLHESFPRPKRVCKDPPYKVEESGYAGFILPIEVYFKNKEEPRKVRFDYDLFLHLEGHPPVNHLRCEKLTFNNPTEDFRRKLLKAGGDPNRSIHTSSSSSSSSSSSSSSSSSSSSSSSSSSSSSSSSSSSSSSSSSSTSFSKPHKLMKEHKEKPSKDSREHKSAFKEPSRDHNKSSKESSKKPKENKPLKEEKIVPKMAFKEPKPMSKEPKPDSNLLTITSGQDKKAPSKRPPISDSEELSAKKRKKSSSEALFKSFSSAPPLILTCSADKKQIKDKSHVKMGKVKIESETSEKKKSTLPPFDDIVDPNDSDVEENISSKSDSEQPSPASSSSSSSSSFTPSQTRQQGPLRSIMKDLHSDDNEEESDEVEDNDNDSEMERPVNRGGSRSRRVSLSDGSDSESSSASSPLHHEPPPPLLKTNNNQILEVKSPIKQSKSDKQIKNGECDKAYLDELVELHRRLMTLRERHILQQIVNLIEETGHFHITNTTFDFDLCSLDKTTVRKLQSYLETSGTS
Cneo AK release = causes C. neoformans cell lysis; 360,000 compounds, 0.2% hits; adenylate kinase release luminescence, 4 h; normalised: neutral wells 0, clomiphene wells 100; lysis activity, % at 15 µM;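 active means mean lysis activity across replicates of at least 80%, whatever share of replicates individually reach that level; inactive means mean lysis activity below 80%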
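Test system: log-phase Cryptococcus neoformans yeast cells. Input: 5 × 10^6 yeast cells/mL. Medium: fresh YPD growth medium. Doses: single dose. Incubation: static 4 h at 37 °C with compound, 1 h detection. Measured by: luminescent adenylate kinase detection reagent. Read-out: signal increase indicating cell lysis. Benchmarks: Clomiphene.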
Ecoli rRNA inh = selective bacterial rRNA inhibition in E. coli. E. coli WT GFP vs humanized-ribosome RFP mutants, fluorescence, 24 h; stronger effect = lower value; DMSO median 0, no signal -100. GFP signal change (wild-type ribosome), % (test concentration not listed). 350,000 compounds, 1.6% hits. AID 720706;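 active means significant combined selectivity score with lowered wild-type GFP, culture density cut under 30%, mutant RFP and density less affected; inactive means any of these conditions unmet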
* = called active by the depositor; u = inconclusive; x = no result shown.

SMILES	PfHsp90 set2	DENV2 CPE rescue	S100A4 MyoIIA	MLL AF4-AF9 inh	Cneo AK release	Ecoli rRNA inh
COC(=O)C[C@H]1CC[C@@H]2NC[C@H](O)COC[C@H]2O1	x	3	x	x	-1	1
CN1C[C@H]2CON(C)[C@H]2C[C@H]1c1cccc(Br)c1	-8	3	-1	-2	-1	8
O=C(O)Cn1cc(/C=C2\C(=O)NC(=O)N(c3ccc(Br)cc3)C2=O)c2ccccc21	-4	-1	101*	-1	x	14
COC(=O)[C@H]1[C@H](CO)[C@H]2Cn3c(ccc(C4=CCCCC4)c3=O)[C@@H]1N2C(=O)NC(C)C	x	-9	-4	1	1	-1
O=[N+]([O-])c1ccc(N2CCCCC2)c2ncccc12	8	4	-2	21	-2	-43*
COC(=O)C1=C(N)Oc2cc(C)oc(=O)c2C12C(=O)Nc1ccccc12 (stereo unspecified)	-10	-2	-11	0	x	-23*
Cc1ccc(N2C(=O)NC(=O)/C(=C\c3cn(CC(=O)O)c4ccccc34)C2=O)cc1	26	2	u	-10	6	4
COC(=O)[C@@H]1[C@@H](CO)[C@@H]2Cn3c(ccc(-c4ccc(F)cc4)c3=O)[C@H]1N2Cc1cccnc1	x	3	19	-3	-2	-2
CCCC#Cc1ccc([C@@H]2[C@@H](CO)N3CCCCN(C(=O)Cc4ccccn4)C[C@H]23)cc1	x	2	-2	6	-1	3
O=C(Cc1ccccc1)N1C[C@@H]2[C@H](c3ccccc31)[C@H](CO)N2Cc1ccccc1	x	u	10	0	-2	-12
C[n+]1ccc(-c2ccncc2)cc1	-3	x	-3	4	2	6
Cc1ccc(OC(=O)N(C)C[C@H]2OCc3ccccc3-c3c(n(C)c4ccccc34)C(=O)N([C@@H](C)CO)C[C@H]2C)cc1	x	-2	9	2	x	0
CCCNC(=O)[C@H]1[C@H](CO)[C@H]2Cn3c(cccc3=O)[C@H]2N1CC	x	0	15	-3	x	0
COC(=O)[C@@H]1[C@@H](CO)[C@@H]2Cn3c(ccc(-c4ccncc4)c3=O)[C@H]1N2CCc1ccccc1	x	107*	5	-1	-5	1
COC(=O)[C@H]1[C@H](CO)[C@H]2Cn3c(ccc(C4=CCCCC4)c3=O)[C@@H]1N2Cc1ccccc1OC	x	-6	-5	2	x	-6
CC(=O)O[C@H]1CCC2C3CCC4=CC(=O)CCC4=C3C=C[C@@]21C (stereo partly specified)	-23	-14	-1	9	4	-18*
CN1C(=O)N(C)C(=O)C2(Cc3cc([N+](=O)[O-])ccc3N3CCN(C(=O)c4ccccc4)CC32)C1=O (stereo unspecified)	-14	1	-3	-2	1	-12
C=CC1CN2CCC1C[C@@H]2CO (stereo partly specified)	x	20*	-9	-2	1	x
CC=Cc1ccc2n(c1=O)C[C@H]1[C@H](CO)[C@@H](C(=O)OC)[C@@H]2N1CC1CCCCC1 (mixture of isomers)	x	-3	11	2	2	-3
O=C1NC(=O)C2(Cc3cc([N+](=O)[O-])ccc3N3CCN(C(=O)c4ccccc4)CC32)C(=O)N1 (stereo unspecified)	-9	-3	-2	3	-2	-29*
CN(C)CC#Cc1ccc([C@H]2[C@@H](CO)N3CCCCN(C(=O)Cc4ccccn4)C[C@H]23)cc1	x	30*	6	7	-2	3
N#Cc1cccc(-c2ccc([C@@H]3[C@H](CO)N4CCCCN(C(=O)Cc5ccccc5)C[C@@H]34)cc2)c1	x	8	-19	1	-2	2
C1CCC2CCCCC2C1 (stereo unspecified)	-12	33*	-1	x	3	4
O=C(Nc1cccc(Cl)c1)OC1CN2CCC1CC2 (stereo unspecified)	6	-4	0	-7	x	-39*
COC(=O)[C@@H]1[C@@H](CO)[C@@H]2Cn3c(ccc(-c4cccnc4)c3=O)[C@H]1N2CCc1ccccc1	x	6	-39	-12	-1	1
SMILES	PfHsp90 set2	DENV2 CPE rescue	S100A4 MyoIIA	MLL AF4-AF9 inh	Cneo AK release	Ecoli rRNA inh
CCN1CCC(N(C)C2CCCCC2)CC1	-4	-3	7	-2	2	7
C=CC1CN2CCC1CC2c1[nH]c2ccccc2c1CCO (stereo unspecified)	11	x	x	x	x	x
COC(=O)[C@]1(C)C[C@H]1[C@H](NP(=O)(c1ccccc1)c1ccccc1)c1ccccc1	2	9	84*	-2	5	-19
Cc1ccc2nc(-c3ccc(CN4CCC(n5c(=O)[nH]c6cc(Cl)ccc65)CC4)cc3)c(-c3ccccc3)nc2c1	x	52*	-1	x	x	x
Nc1ccc2ccc3cccc[n+]3c2c1	3	-13	12	-9	3	106
COc1ccc(OC)c(N2C(=O)NC(=O)/C(=C\c3ccc([N+](=O)[O-])s3)C2=O)c1	91*	13	-54	5	0	-1
COC(=O)C1=C(c2ccc3ccccc3c2)C[C@@H]2CC[C@H]1N2C	7	-8	-1	x	7	-2
O=C(NC[C@H]1CC[C@@H]2NC[C@@H]2O1)C1CCCC1	x	u	-8	-4	x	x
COC(=O)C1=C(c2ccc(F)cc2OCc2ccccc2)C[C@@H]2CC[C@H]1N2C(=O)NCc1ccccc1	2	68*	-4	x	2	-10
CN1[C@@H]2CN(S(C)(=O)=O)C[C@H]1C2c1ccc(Br)cc1 (stereo partly specified)	x	x	x	x	x	2
O=C(Cc1cccnc1)N1CCCCN2[C@H](C1)[C@H](c1ccc(C#CC3(O)CCCC3)cc1)[C@@H]2CO	x	25*	-9	-5	-8	5
O=C(O)c1ccc2c(c1)C1C(Cl)C(Sc3ccccc3[N+](=O)[O-])CC1C(c1cccc([N+](=O)[O-])c1)N2 (stereo unspecified)	-22	x	x	x	-3	x
COc1cc2c(cc1OC)-c1c(OC)c(OC)cc3c1[C@H](C2)[N+](C)(C)CC3	0	20	1	-6	1	-25*
CS(=O)(=O)N1C[C@@H]2C(c3ccccc3)[C@H](C1)N2CC1CC1 (stereo partly specified)	x	x	x	x	x	0
C[C@]12CCC3C(CC[C@H]4CC(=O)CC[C@]34C)C1CCC2=O (stereo partly specified)	-5	-13	1	-1	x	-46
N#Cc1cccc(-c2ccc([C@H]3[C@@H](CO)N4CCCCN(C(=O)Cc5ccccc5)C[C@H]34)cc2)c1	x	27*	1	0	0	0
CC(=O)N1C[C@@H]2N[C@H](C1)C2c1ccc(Br)cc1 (stereo partly specified)	x	x	x	x	x	1
CCN1CCC(NCC2CCCCC2)CC1	-25	32*	4	1	3	16
CNCCc1ccc(OC)c(OC)c1	14	51*	1	4	0	x
